Shown is part of a subset that was picked to be rich in hits.
CHOP inhibitor: CHOP inhibition in unfolded protein response; CHO-K1 CHOP-promoter luciferase, tunicamycin-induced, 15-18 h; AID 2732; inhibition, % at 10 µM; 220,000 tested, 3.8% active;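 active = compounds that reduced the stress-induced luciferase reporter signal by more than about 70% of percent inhibition, limit read from the data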;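 also: 0% = tunicamycin plus vehicle and 100% = wells without tunicamycin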
UPR XBP1 act: adaptive UPR (XBP1) activation; CHO-XBP1 luciferase reporter, IRE1-XBP1 UPR activation, luminescence; percent of tunicamycin response, DMSO as zero; activation, % at 20 µM; 330,000 tested, 0.33% active; AID 463104;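 active = versus positive control, 20 µM dose yields 30% or more activation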;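 also: 100% = tunicamycin at 10 µg/mL and 0% = DMSO only wells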
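Material: CHO-XBP1 cells stably carrying IRE1-XBP1-driven luciferase reporter | Medium: F12 with 10% serum | Compound dosing: 20 µM single concentration, DMSO 1% | Incubation: Overnight seeding at 37 °C, 6 h compound treatment at 37 °C | Detection: Steady-Glo luminescence read | Read-out basis: % activation of reporter signal versus tunicamycin and DMSO controls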
V-ATPase pHluor: yeast V-ATPase proton transport regulation by pHLuorin; S. cerevisiae, pHLuorin cytosolic pH fluorescence; response, % at 10 µM; 350,000 tested, 0.37% active; AID 504577; in the data active = response mostly above about 7.3%, no sharp cut-off; inactive = mostly below about 5.4%; also: actives read high
CHOP UPR activ: activators of apoptotic arm of unfolded protein response (CHOP); activation, % at 10 µM; CHO-CHOP luciferase reporter, UPR activation, luminescence; percent of tunicamycin response over DMSO baseline; 330,000 tested, 0.34% active; AID 449763;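 active = at 10 µM dose, activation of 40% or more, normalized to positive control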;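 also: 100% = tunicamycin at 10 µg/mL and 0% = DMSO alone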
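measured by = luciferase luminescence | assay system = CHO-CHOP cells, stable luciferase reporter of PERK-eIF2a-CHOP signalling | amount = 500 reporter cells seeded per well | timing = 6 h compound exposure at 37 °C after overnight seeding | controls = positive tunicamycin 10 µg/mL, negative DMSO alone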
TbMetRS inhib: Trypanosoma brucei MetRS inhibition; 360,000 tested, 0.4% active; inhibition, % at 11.9 µM; purified T. brucei MetRS, ATP depletion, Kinase-Glo luminescence; AID 624268;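 active = inhibition above a per-plate cutoff of the control wells' mean inhibition plus 3 SD, cut at about 5.5% in these data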;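 also: 0% = DMSO wells median and 100% = median of wells with control inhibitor compound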
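Material: parasite MetRS enzyme / Replication: singlicate, one well per compound / Signal: luminescence of leftover ATP / Schedule: 2 h aminoacylation at 25 °C after 15 min preincubation / Medium: HEPES-MgCl2-KCl buffer plus DTT, spermine, BSA, pyrophosphatase / Doses: 11.9 µM single point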
UPR XBP1 confirm: adaptive UPR (XBP1) activation, confirmed; shares compounds with UPR XBP1 act; CHO-XBP1 IRE1-XBP1 luciferase reporter, luminescence; activation, % at 20 µM; 1,000 tested, 63% active; AID 485299;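 active = reporter signal at least 30% of the positive control's activation in two or more of four replicate wells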;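 also: plate controls were DMSO negative control for no effect and tunicamycin 10 µg/mL positive control for full effect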
The depositor's hits bear a star.

How did NC(=O)C1CCN(C(=O)c2ccc(NS(=O)(=O)/C=C/c3ccccc3)cc2)CC1 do in these assays?
V-ATPase pHluor: 4; TbMetRS inhib: 0

What do the screens show for `COc1cccc(C(=O)NCCS(=O)(=O)N2CCN(c3ccccc3)CC2)c1OC`?
V-ATPase pHluor: 0; TbMetRS inhib: 0

Results for COc1ccc(-c2nc3scc(-c4ccc(OC)c(OC)c4)c3c(=O)o2)cc1 ?
CHOP inhibitor: 92*; UPR XBP1 act: 41*; V-ATPase pHluor: 0; CHOP UPR activ: 12; TbMetRS inhib: 0; UPR XBP1 confirm: 47*

Results for Cc1cc(SCC(=O)c2ccc(O)c(O)c2)n2nc(C)c(-c3ccccc3)c2n1 ?
CHOP inhibitor: 26; UPR XBP1 act: 101*; V-ATPase pHluor: 1; CHOP UPR activ: 29; TbMetRS inhib: -1; UPR XBP1 confirm: 58*

How did Cc1ccc(NC(=O)c2cc(S(=O)(=O)N(C)C)ccc2N2CCCC2)cc1F do in these assays?
UPR XBP1 act: 39*; V-ATPase pHluor: -1; CHOP UPR activ: 13; TbMetRS inhib: 0; UPR XBP1 confirm: 64*

Results for C/C(=N/NC(=O)c1ccc(Cl)s1)c1ccc(NC(=O)COc2ccc(Cl)cc2)cc1 ?
CHOP inhibitor: 62; UPR XBP1 act: 37*; V-ATPase pHluor: -3; CHOP UPR activ: 20; TbMetRS inhib: 1; UPR XBP1 confirm: 53*

Results for CC(C)N1CC2=C(OC(N)=C(C#N)C2c2cccnc2)/C(=C/c2cccnc2)C1 (stereo not drawn) ?
CHOP inhibitor: -19; UPR XBP1 act: -1; V-ATPase pHluor: -3; CHOP UPR activ: 2; TbMetRS inhib: 1

Results for O=[N+]([O-])c1ccc(N/N=C/c2ccc(OCc3cccc4ccccc34)cc2)nc1 ?
CHOP inhibitor: 54; UPR XBP1 act: 74*; V-ATPase pHluor: -3; CHOP UPR activ: 36; TbMetRS inhib: -1; UPR XBP1 confirm: 34*

How did CC(=O)N(c1nnc(-c2cccc(C)c2)s1)C1CCCC1 do in these assays?
UPR XBP1 act: 4; V-ATPase pHluor: 4; CHOP UPR activ: 5; TbMetRS inhib: -2

Results for COCCCNCC1C(Oc2ccc(Cl)cc2)C(=O)N1c1ccccc1C (stereo not drawn) ?
CHOP inhibitor: 13; UPR XBP1 act: 36*; V-ATPase pHluor: -1; CHOP UPR activ: 0; TbMetRS inhib: -1; UPR XBP1 confirm: -1

How did Cc1ccc(NC(=O)c2c(C)nc3sc(C(=O)NC4CCCC4)c(N)c3c2-c2ccco2)c(C)c1 do in these assays?
CHOP inhibitor: 38; UPR XBP1 act: 63*; V-ATPase pHluor: 5; CHOP UPR activ: 26; TbMetRS inhib: 0; UPR XBP1 confirm: 105*

How did Cc1ccc(C)c(OCCC(=O)OCC(=O)Nc2cc(S(=O)(=O)N3CCCCC3)ccc2C)c1 do in these assays?
UPR XBP1 act: 1; V-ATPase pHluor: 0; CHOP UPR activ: 0; TbMetRS inhib: 0

How did O=[N+]([O-])c1cccc(/C=C/c2nc(C=Nc3ccccc3)c(O)o2)c1 do in these assays?
CHOP inhibitor: 8; UPR XBP1 act: 36*; V-ATPase pHluor: -3; CHOP UPR activ: 2; TbMetRS inhib: 0; UPR XBP1 confirm: 24

What do the screens show for `O=C(O)Cn1c(O)c(C=Nc2ccccc2)sc1=S`?
CHOP inhibitor: -23; UPR XBP1 act: -2; V-ATPase pHluor: 0; CHOP UPR activ: 1; TbMetRS inhib: 0

What do the screens show for `COc1ccc(S(=O)(=O)N2CCOC2CNC(=O)C(=O)NCc2ccccn2)cc1OC` (stereo not drawn)?
V-ATPase pHluor: -1; TbMetRS inhib: 0

What do the screens show for `O=c1[nH]c(C2CCN(S(=O)(=O)c3ccc(C(F)(F)F)cc3)CC2)nc2c1nnn2Cc1ccccc1`?
UPR XBP1 act: -5; V-ATPase pHluor: -1; CHOP UPR activ: 0; TbMetRS inhib: -1

Results for C/C(=N/NC(=O)COc1ccc(C(C)(C)C)cc1)c1ccc(N2CCOCC2)cc1 ?
V-ATPase pHluor: -3; TbMetRS inhib: 0

Results for Cc1ccc2nc(N(CCCN(C)C)C(=O)c3ccc(S(=O)(=O)N4CCc5ccccc5C4)cc3)sc2c1 ?
UPR XBP1 act: 93*; V-ATPase pHluor: 1; CHOP UPR activ: 36; TbMetRS inhib: 0; UPR XBP1 confirm: 49*
